The source made the active and inactive calls. No cut-off for these calls is given here.
How the values were obtained:
N2a [1] = test: Increase in lanosterol levels in Dhcr7-deficient mouse Neuro2a cells at 1 uM by LC-MS analysis; type: functional, cell-based
How it was run: (§1)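 Dhcr7-deficient Neuro2a cells (13000/well, 0.5% FBS medium) on predeposited compound, 24 h at 37 °C. Hoechst-stained and imaged to count cells. Lysed in methanol containing isotope-labelled sterol standards, derivatized with PTAD 20 min at RT, then isocratic C18 UPLC-MS/SRM. Remaining extract silylated with BSTFA for GC-MS, quantified against d7-cholesterol. Follow-up runs in triplicate.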

Fibroblast [2] = test: Increase in lanosterol levels in human SLOS fibroblasts at 1 uM by LC-MS/GC-MS analysis; type: functional, cell-based
How it was run: (§2)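 SLOS patient skin fibroblasts (passage 8–20) grown in 96-well plates in delipidated serum with compound for 5 days; three different SLOS lines. Sterols quantified by PTAD-derivatized UPLC-MS plus GC-MS; 7-DHC expressed as percentage of untreated cells.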

[3] = target: T1, Delta(24)-sterol reductase (Mus musculus) (UniProt Q8VCH6); test: Inhibition of DR24 in Dhcr7-deficient mouse Neuro2a cells assessed as increase in desmosterol levels at 100 nM by LC-MS/GC-MS analysis; type: cell-based
T1 sequence (whole entry): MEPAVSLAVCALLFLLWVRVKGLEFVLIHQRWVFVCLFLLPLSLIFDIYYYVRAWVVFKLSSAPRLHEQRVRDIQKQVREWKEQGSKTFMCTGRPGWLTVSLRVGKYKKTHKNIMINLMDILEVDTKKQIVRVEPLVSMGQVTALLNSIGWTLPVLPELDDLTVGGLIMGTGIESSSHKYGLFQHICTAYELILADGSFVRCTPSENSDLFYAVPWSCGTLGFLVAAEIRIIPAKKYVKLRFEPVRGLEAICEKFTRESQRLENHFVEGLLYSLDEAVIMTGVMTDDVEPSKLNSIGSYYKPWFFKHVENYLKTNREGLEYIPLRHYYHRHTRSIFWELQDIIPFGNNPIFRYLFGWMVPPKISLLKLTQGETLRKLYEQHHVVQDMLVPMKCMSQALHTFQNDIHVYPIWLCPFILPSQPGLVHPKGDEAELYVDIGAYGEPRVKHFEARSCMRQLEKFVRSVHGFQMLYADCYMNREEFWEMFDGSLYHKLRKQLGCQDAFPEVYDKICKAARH
How it was run: (§3)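 Follow-up (verification) assay in 96-well plates, run as the 384-well screen, in triplicate, at varying compound concentrations. Cells counted by Hoechst imaging, washed with PBS, then lysed in MeOH with BHT/TPP and isotope standards (d7-Chol, d7-7-DHC, 13C3-Des, 13C3-Lan). Sterols derivatised with PTAD for 20 min at RT and quantified by C18 UPLC-MS (SRM). Remaining sample silylated with BSTFA and run on GC-MS, quantified against d7-Chol.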

[4] = target: T1, Delta(24)-sterol reductase (Mus musculus); test: Inhibition of DR24 in Dhcr7-deficient mouse Neuro2a cells assessed as decrease in 7-DHC levels at 1 uM by LC-MS/GC-MS analysis; type: cell-based; how it was run: as §1
N2a [5] = test: Change in cholesterol level in Dhcr7-deficient mouse Neuro2a cells at 100 nM by LC-MS/GC-MS analysis; type: functional, cell-based; how it was run: as §3
[6] = target: T1, Delta(24)-sterol reductase (Mus musculus); test: Inhibition of DR24 in Dhcr7-deficient mouse Neuro2a cells assessed as increase in lanosterol levels at 100 nM by LC-MS/GC-MS analysis; type: cell-based; how it was run: as §3
[7] = target: T1, Delta(24)-sterol reductase (Mus musculus); test: Inhibition of C-24 reductase in Dhcr7-deficient mouse Neuro2a cells assessed as increase in desmosterol levels at 1 uM by LC-MS/GC-MS analysis; type: cell-based; how it was run: as §1
[8] = target: T1, Delta(24)-sterol reductase (Mus musculus); test: Inhibition of DR24 in mouse Neuro2a cells assessed as decrease in 7-DHC levels at 1 uM by LC-MS/GC-MS analysis; type: cell-based
How it was run: (§4)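 Control Neuro2a cells (10000/well, 0.5% FBS) on compound, 24 h. Hoechst cell count, then methanol lysis with labelled standards (d7-7-DHC, 13C3-desmosterol, 13C3-lanosterol), PTAD derivatization 20 min at RT, UPLC-MS SRM. GC-MS of silylated extract for further sterols.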

[9] = target: T2, 3-beta-hydroxysteroid-Delta(8),Delta(7)-isomerase (Mus musculus) (UniProt P70245); test: Inhibition of delta 8-7 isomerase in Dhcr7-deficient mouse Neuro2a cells assessed as decrease in 7-DHC levels at 1 uM by LC-MS/GC-MS analysis; type: cell-based; how it was run: as §1
T2 sequence (whole entry): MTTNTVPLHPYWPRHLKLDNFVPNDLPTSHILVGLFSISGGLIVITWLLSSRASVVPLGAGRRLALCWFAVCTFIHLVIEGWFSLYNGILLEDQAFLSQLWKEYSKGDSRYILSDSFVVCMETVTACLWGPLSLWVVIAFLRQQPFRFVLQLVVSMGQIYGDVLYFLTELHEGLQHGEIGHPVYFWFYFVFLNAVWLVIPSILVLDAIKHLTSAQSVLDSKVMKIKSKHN

[10] = target: T2, 3-beta-hydroxysteroid-Delta(8),Delta(7)-isomerase (Mus musculus); test: Inhibition of delta 8-7 isomerase in mouse Neuro2a cells assessed as decrease in 7-DHC levels at 1 uM by LC-MS/GC-MS analysis; type: cell-based; how it was run: as §4
[11] = target: T1, Delta(24)-sterol reductase (Mus musculus); test: Inhibition of C-24 reductase in Dhcr7-deficient mouse Neuro2a cells assessed as increase in zymosterol levels at 1 uM by LC-MS/GC-MS analysis; type: cell-based; how it was run: as §1
[12] = target: 3-beta-hydroxysteroid-Delta(8),Delta(7)-isomerase (Homo sapiens) (UniProt Q15125); test: Inhibition of delta 8-7 isomerase in human SLOS fibroblasts assessed as decrease in 7-DHC levels at 10 nM after 5 days by LC-MS/GC-MS analysis; how it was run: as §2
[13] = target: T1, Delta(24)-sterol reductase (Mus musculus); test: Inhibition of DR24 in Dhcr7-deficient mouse Neuro2a cells assessed as decrease in 7-DHC levels at 200 nM after 24 hrs by LC-MS analysis; type: cell-based
How it was run: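 384-well screen: Dhcr7-deficient Neuro2a cells (13000/well, 0.5% FBS) with compound at 20 or 200 nM (five wells each), 24 h at 37 °C. Cells counted after Hoechst imaging, then methanol lysis with d7-7-DHC standard, PTAD derivatization 20 min at RT, UPLC-MS SRM (7-DHC 560→365). Read-out is pg 7-DHC per cell.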

[14] = target: T2, 3-beta-hydroxysteroid-Delta(8),Delta(7)-isomerase (Mus musculus); test: Inhibition of delta 8-7 isomerase in Dhcr7-deficient mouse Neuro2a cells assessed as decrease in 7-DHC levels at 200 nM after 24 hrs by LC-MS analysis; type: cell-based
How it was run: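 384-well screen: Dhcr7-deficient Neuro2a cells (13000/well) dispensed in 0.5% FBS medium onto predeposited compound (five wells each at 20 and 200 nM) and incubated 24 h at 37 °C. Nuclei Hoechst-stained and counted by automated imaging. Cells lysed in MeOH with deuterated and 13C standards, then derivatised with PTAD for 20 min at RT. 7-DHC measured by isocratic UPLC-MS (SRM) and expressed as pg per cell; DMSO wells served as controls.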

[15] = Cytotoxicity against human SLOS fibroblasts at 5 uM after 5 days by Cell Titer assay; type: cell-based; conditions: fibroblast, 120 h
Fibroblast [16] = test: Decrease in cholesterol levels in human SLOS fibroblasts at 10 nM after 5 days by LC-MS/GC-MS analysis; type: functional, cell-based; how it was run: as §2
[17] = target: T3, Delta(24)-sterol reductase (Homo sapiens) (UniProt Q15392); test: Inhibition of DR24 in human SLOS fibroblasts assessed as decrease in 7-DHC levels at 10 nM after 5 days by LC-MS/GC-MS analysis; how it was run: as §2
T3 sequence (whole entry): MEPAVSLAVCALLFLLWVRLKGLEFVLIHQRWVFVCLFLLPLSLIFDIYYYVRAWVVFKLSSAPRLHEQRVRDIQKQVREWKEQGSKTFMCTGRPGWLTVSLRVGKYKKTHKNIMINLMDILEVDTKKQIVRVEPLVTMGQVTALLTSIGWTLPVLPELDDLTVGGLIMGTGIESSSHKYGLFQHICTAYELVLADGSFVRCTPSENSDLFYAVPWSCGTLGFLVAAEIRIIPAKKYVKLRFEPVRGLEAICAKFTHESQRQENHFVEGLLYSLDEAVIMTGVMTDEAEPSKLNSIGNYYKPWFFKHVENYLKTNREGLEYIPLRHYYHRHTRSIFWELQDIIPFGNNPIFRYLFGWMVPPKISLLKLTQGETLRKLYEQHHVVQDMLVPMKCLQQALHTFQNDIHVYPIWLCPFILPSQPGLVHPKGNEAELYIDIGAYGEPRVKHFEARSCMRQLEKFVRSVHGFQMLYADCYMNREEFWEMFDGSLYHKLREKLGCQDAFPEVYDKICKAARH

3-beta-hydroxysteroid-Delta(8),Delta(7)-isomerase (Homo sapiens), sequence (Q15125 whole entry): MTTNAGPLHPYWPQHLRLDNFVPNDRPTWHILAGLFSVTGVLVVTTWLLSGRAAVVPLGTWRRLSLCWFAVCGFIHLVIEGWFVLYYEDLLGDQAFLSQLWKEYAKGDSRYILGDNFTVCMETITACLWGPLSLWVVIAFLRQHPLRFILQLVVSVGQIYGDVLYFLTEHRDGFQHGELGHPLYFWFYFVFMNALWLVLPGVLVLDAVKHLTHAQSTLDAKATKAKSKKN

**Q.** For `CC(=O)O[C@@]1(C(C)=O)CC[C@H]2[C@H]3C=C(C)C4=CC(=O)CC[C@]4(C)[C@H]3CC[C@@]21C`, which Activity (N2a [1]) is on record?
**A.** Its Activity is “Active”.

**Q.** And the Activity (Fibroblast [2])?
**A.** The Activity was “Active”.

**Q.** Which inhibition [3] does the source give for `CCC(COC(=O)c1cc(OC)c(OC)c(OC)c1)(c1ccccc1)N(C)C` (configuration not stated) here?
**A.** The inhibition was “Active”.

**Q.** And the inhibition [4]?
**A.** The inhibition was “Active”.

**Q.** And the Activity (N2a [5])?
**A.** The Activity was “inactive”.

**Q.** What about the inhibition [6] of the same compound?
**A.** The inhibition was “Active”.

**Q.** For `Oc1ccc2c(c1)CC[C@H](c1ccccc1)[C@@H]2c1ccc(OCCN2CCCC2)cc1`, which inhibition [4] is on record?
**A.** The inhibition was “Active”.

**Q.** What about the inhibition [7] of the same compound?
**A.** The inhibition was “Active”.

**Q.** What about the “Decrease in 7-DHC levels (active/inactive call)” value [8] of the same compound?
**A.** Its value is “Active”.

**Q.** What about the inhibition [9] of the same compound?
**A.** The inhibition was “Active”.

**Q.** What about the “Activity (decrease in 7-DHC levels)” value [10] of the same compound?
**A.** Its value is “Active”.

**Q.** And the inhibition [11]?
**A.** Its inhibition is “Active”.

**Q.** With `Cc1c(-c2ccc(O)cc2)n(Cc2ccc(OCCN3CCCCCC3)cc2)c2ccc(O)cc12` [BAZEDOXIFENE] as the compound, how does the inhibition [12] read?
**A.** Its inhibition is “Active”.

**Q.** What about the inhibition [13] of the same compound?
**A.** The inhibition was “Active”.

**Q.** And the inhibition [14]?
**A.** Its inhibition is “Active”.

**Q.** And the Activity [15]?
**A.** Its Activity is “Toxic”.

**Q.** What about the inhibition [4] of the same compound?
**A.** The inhibition was “Active”.

**Q.** What about the Activity (Fibroblast [16]) of the same compound?
**A.** The Activity was “inactive”.

**Q.** What about the “Decrease in 7-DHC levels (active/inactive call)” value [8] of the same compound?
**A.** Its value is “Active”.

**Q.** What about the inhibition [17] of the same compound?
**A.** The inhibition was “Active”.

**Q.** And the inhibition [9]?
**A.** The inhibition was “Active”.

**Q.** What about the “Activity (decrease in 7-DHC levels)” value [10] of the same compound?
**A.** Its value is “Active”.

From ChEMBL document CHEMBL3774374, “The Effect of Small Molecules on Sterol Homeostasis: Measuring 7-Dehydrocholesterol in Dhcr7-Deficient Neuro2a Cells and Human Fibroblasts” (J Med Chem, 2016)
